Our source for the CC50, EC50 and IC50 values is ChEMBL document CHEMBL1143000, “Application of the phosphoramidate ProTide approach to 4'-azidouridine confers sub-micromolar potency versus hepatitis C virus on an inactive nucleoside” (J Med Chem, 2007).

Series [1] can be described thus: Cytotoxicity against in 2209-23 cells by WST assay. It is filed as cell-based. The settings on record: human. The method, boiled down:
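Cell viability read by WST assay in 2209-23 replicon cells (Huh-7 derived, stably carrying a genotype 1b bicistronic HCV replicon). CC50 is the concentration that reduces cell viability by 50%.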

Series [2] concerns Hepatitis C virus. The series is described as follows: Inhibition of HCV RNA replication in 2209-23 cells transfected with bicistronic HCV replicon. Type of series: functional, Hepacivirus hominis. The method, boiled down: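 Huh-7-derived 2209-23 cells stably carry a bicistronic genotype 1b HCV replicon with a renilla luciferase reporter. Replication is read as luciferase signal. EC50 is the concentration that reduces HCV replication by 50%.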
On the technique in general: In antiviral work, replicon cells carry a viral genome segment that copies itself.

Series [3] in a line: Inhibition of HCV NS5B570-Con1 RNA polymerase. Further details: species or system Hepacivirus hominis. The method, boiled down:
(§1)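 Recombinant HCV genotype 1b NS5B truncated at residue 570, from strain Con1 or strain BK. RNA synthesis was run primer-independently on HCV genome-derived cIRES RNA template. Read-out was incorporation of radiolabeled UMP into acid-insoluble RNA product.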

Series [4] in a line: Inhibition of HCV NS5B570n-BK RNA polymerase. Further details: species or system Hepacivirus hominis. The method, boiled down:
as §1

What is called CC50 is the concentration giving 50% cytotoxicity. The low end stands for harm at low concentration, the high end for better tolerance by the cells. One may read the pEC50 as the negative decadic logarithm of the EC50, by convention in mol/L. For orientation: pIC50 means the IC50 on a negative log10 scale, so that one unit is a factor of ten. Higher therefore signals a small IC50.

pEC50, pIC50: −log10 of the molar value. Where only a bound is given, the exact number is not on record here.

In series [1], `[N-]=[N+]=N[C@]1(COP(=O)(NCC(=O)OCc2ccccc2)Oc2ccccc2)O[C@@H](n2ccc(=O)[nH]c2=O)[C@@H](O)[C@H]1O` (some centres not stated) showed a CC50 of more than 100 µM. Further, in series [2] (Hepatitis C virus), the pEC50 was 5.80.
For the compound `CCOC(=O)CCNP(=O)(OC[C@@]1(N=[N+]=[N-])O[C@@H](n2ccc(=O)[nH]c2=O)[C@@H](O)[C@H]1O)Oc1ccccc1` (some centres not stated), the CC50 in series [1] is more than 100 µM. This compound showed a pEC50 in series [2] (Hepatitis C virus) of less than 4.00.
As to `[N-]=[N+]=N[C@]1(COP(=O)(O)OP(=O)(O)OP(=O)(O)O)O[C@@H](n2ccc(=O)[nH]c2=O)[C@@H](O)[C@H]1O`, the pIC50 in series [3] is 6.66; in series [4], 6.64.
Take `C[C@H](NP(=O)(OC[C@@]1(N=[N+]=[N-])O[C@@H](n2ccc(=O)[nH]c2=O)[C@@H](O)[C@H]1O)Oc1ccccc1)C(=O)OC(C)(C)C` (some centres not stated): in series [1], the CC50 is more than 100 µM. Moreover, the pEC50 in series [2] (Hepatitis C virus) is 5.29.
Take `CCC(C)OC(=O)[C@H](C)NP(=O)(OC[C@@]1(N=[N+]=[N-])O[C@@H](n2ccc(=O)[nH]c2=O)[C@@H](O)[C@H]1O)Oc1ccccc1` (some centres not stated): in series [1], the CC50 is more than 100 µM. The pEC50 in series [2] (Hepatitis C virus) was 6.20.
`CC(C)(NP(=O)(OC[C@@]1(N=[N+]=[N-])O[C@@H](n2ccc(=O)[nH]c2=O)[C@@H](O)[C@H]1O)Oc1ccccc1)C(=O)OCc1ccccc1` (some centres not stated) yielded a CC50 in series [1] of more than 100 µM. Further, in series [2] (Hepatitis C virus), the pEC50 is 5.47.
The like results for `CCOC(=O)CN(C)P(=O)(OC[C@@]1(N=[N+]=[N-])O[C@@H](n2ccc(=O)[nH]c2=O)[C@@H](O)[C@H]1O)Oc1ccccc1` (some centres not stated) were, in that order, more than 100 µM and less than 4.00.
In turn, `CC(C)OC(=O)[C@H](C)NP(=O)(OC[C@@]1(N=[N+]=[N-])O[C@@H](n2ccc(=O)[nH]c2=O)[C@@H](O)[C@H]1O)Oc1ccccc1` (some centres not stated) returned a CC50 in series [1] of more than 100 µM. In series [2] (Hepatitis C virus), this compound had a pEC50 of 6.11.
Regarding `CCOC(=O)[C@H](Cc1ccccc1)NP(=O)(OC[C@@]1(N=[N+]=[N-])O[C@@H](n2ccc(=O)[nH]c2=O)[C@@H](O)[C@H]1O)Oc1ccccc1` (some centres not stated), in series [1], the CC50 is more than 100 µM. The same compound gave a pEC50 in series [2] (Hepatitis C virus) of 5.86.
`CCOC(=O)[C@@H]1CCCN1P(=O)(OC[C@@]1(N=[N+]=[N-])O[C@@H](n2ccc(=O)[nH]c2=O)[C@@H](O)[C@H]1O)Oc1ccccc1` (some centres not stated) registered a CC50 in series [1] of more than 100 µM. Moreover, the negative logarithm of the EC50 (pEC50) in series [2] (Hepatitis C virus) was 5.22.
Compound `CCOC(=O)[C@H](CC(C)C)NP(=O)(OC[C@@]1(N=[N+]=[N-])O[C@@H](n2ccc(=O)[nH]c2=O)[C@@H](O)[C@H]1O)Oc1ccccc1` (some centres not stated) returned a CC50 in series [1] of more than 100 µM. In addition, the negative-log EC50 (pEC50) in series [2] (Hepatitis C virus) was 5.64.
With `CCCCOC(=O)[C@H](C)NP(=O)(OC[C@@]1(N=[N+]=[N-])O[C@@H](n2ccc(=O)[nH]c2=O)[C@@H](O)[C@H]1O)Oc1ccccc1` (some centres not stated), in series [1], the CC50 is more than 100 µM. The compound also showed a pEC50 in series [2] (Hepatitis C virus) of 5.92.
Turning to `CCOC(=O)C1(NP(=O)(OC[C@@]2(N=[N+]=[N-])O[C@@H](n3ccc(=O)[nH]c3=O)[C@@H](O)[C@H]2O)Oc2ccccc2)CCCC1` (some centres not stated), the CC50 in series [1] is more than 100 µM. The same compound gave a pEC50 in series [2] (Hepatitis C virus) of less than 4.00.
The compound `[N-]=[N+]=N[C@]1(COP(=O)(NC2(C(=O)OCc3ccccc3)CCCC2)Oc2ccccc2)O[C@@H](n2ccc(=O)[nH]c2=O)[C@@H](O)[C@H]1O` (some centres not stated) had a CC50 in series [1] of more than 100 µM. Further, the pEC50 in series [2] (Hepatitis C virus) was more than 4.00.
The corresponding values for `C[C@@H](NP(=O)(OC[C@@]1(N=[N+]=[N-])O[C@@H](n2ccc(=O)[nH]c2=O)[C@@H](O)[C@H]1O)Oc1ccccc1)C(=O)OCc1ccccc1` (some centres not stated) are more than 100 µM and 5.92.
`[N-]=[N+]=N[C@]1(COP(=O)(N[C@@H](Cc2ccccc2)C(=O)OCc2ccccc2)Oc2ccccc2)O[C@@H](n2ccc(=O)[nH]c2=O)[C@@H](O)[C@H]1O` (some centres not stated): the CC50 in series [1] is more than 100 µM. This compound gave a pEC50 in series [2] (Hepatitis C virus) of more than 4.00.
The like results for `COC(=O)[C@H](C)NP(=O)(OC[C@@]1(N=[N+]=[N-])O[C@@H](n2ccc(=O)[nH]c2=O)[C@@H](O)[C@H]1O)Oc1ccccc1` (some centres not stated) were, in that order, more than 100 µM and 5.51.
The like results for `[N-]=[N+]=N[C@]1(CO)O[C@@H](n2ccc(=O)[nH]c2=O)[C@@H](O)[C@H]1O` were, in that order, more than 100 µM and less than 4.00.
In series [1], `CCOC(=O)[C@H](CCSC)NP(=O)(OC[C@@]1(N=[N+]=[N-])O[C@@H](n2ccc(=O)[nH]c2=O)[C@@H](O)[C@H]1O)Oc1ccccc1` (some centres not stated) had a CC50 of more than 100 µM. In series [2] (Hepatitis C virus), this compound showed a pEC50 of 4.85.
For the compound `[N-]=[N+]=N[C@]1(COP(=O)(O)OP(=O)(O)OP(=O)(O)O)O[C@@H](n2ccc(N)nc2=O)[C@@H](O)[C@H]1O`, the pIC50 is 6.49 in series [3] and 6.54 in series [4].
As for `CCOC(=O)[C@H](C)NP(=O)(OC[C@@]1(N=[N+]=[N-])O[C@@H](n2ccc(=O)[nH]c2=O)[C@@H](O)[C@H]1O)Oc1ccccc1` (some centres not stated), the CC50 in series [1] is more than 100 µM. This compound had a pEC50 in series [2] (Hepatitis C virus) of 5.89.
In the case of `CCOC(=O)C(C)(C)NP(=O)(OC[C@@]1(N=[N+]=[N-])O[C@@H](n2ccc(=O)[nH]c2=O)[C@@H](O)[C@H]1O)Oc1ccccc1` (some centres not stated), the CC50 in series [1] was more than 100 µM. The same compound gave a pEC50 in series [2] (Hepatitis C virus) of 4.99.
In series [1], `C[C@H](NP(=O)(OC[C@@]1(N=[N+]=[N-])O[C@@H](n2ccc(=O)[nH]c2=O)[C@@H](O)[C@H]1O)Oc1ccccc1)C(=O)OCc1ccccc1` (some centres not stated) gave a CC50 of more than 100 µM. The same compound had a pEC50 in series [2] (Hepatitis C virus) of 6.21.
The like results for `CC(C)[C@H](NP(=O)(OC[C@@]1(N=[N+]=[N-])O[C@@H](n2ccc(=O)[nH]c2=O)[C@@H](O)[C@H]1O)Oc1ccccc1)C(=O)OCc1ccccc1` (some centres not stated) were, in that order, more than 100 µM and more than 4.00.
In turn, `C[C@H](NP(=O)(OC[C@@]1(N=[N+]=[N-])O[C@@H](n2ccc(=O)[nH]c2=O)[C@@H](O)[C@H]1O)Oc1cccc2ccccc12)C(=O)OCc1ccccc1` (some centres not stated) [listing 1 of 3 here] gave a pEC50 in series [2] of 6.66.
Take `C[C@H](NP(=O)(OC[C@@]1(N=[N+]=[N-])O[C@@H](n2ccc(=O)[nH]c2=O)[C@@H](O)[C@H]1O)Oc1cccc2ccccc12)C(=O)OCc1ccccc1` (some centres not stated) [listing 2 of 3 here]: the pEC50 in series [2] is 6.41. Against the preceding compound, the pEC50 is 0.25 log units lower.
Compound `C[C@H](NP(=O)(OC[C@@]1(N=[N+]=[N-])O[C@@H](n2ccc(=O)[nH]c2=O)[C@@H](O)[C@H]1O)Oc1cccc2ccccc12)C(=O)OCc1ccccc1` (some centres not stated) [listing 3 of 3 here] registered a CC50 in series [1] of more than 100 µM. The compound further showed a pEC50 in series [2] (Hepatitis C virus) of 6.37.
